Bioassay records as filed in PubChem BioAssay.
An excerpt weighted towards active compounds, which were near 3.7% of everything screened.
KCNK3 inh: human KCNK3 channel inhibition, primary screen. B-score at 10 µM. O14649. 340,000 compounds, 0.84% hits. CHO-KCNK3 thallium flux, FluxOR fluorescence; hits give low values. AID 602410;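 active = B-score under library mean minus 4 SD, starting fluorescence ratio at most library mean plus 5 SD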;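 also: more negative B-score means stronger inhibition of thallium flux through KCNK3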
hERG protect: compounds protecting human hERG from proarrhythmic drug block; Q12809; CHO-hERG, FluxOR thallium flux, dofetilide IC70 present; activation (rescue from dofetilide block), less the hit threshold, % at 10 µM; 310,000 compounds, 0.51% hits; AID 1511;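 active = activation above the mean of controls blocked by dofetilide plus 5 SD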;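 also: thallium influx through hERG after potassium depolarization seen as dye fluorescence rise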
KCNK9 block: inhibitors of human KCNK9 two-pore domain potassium channel; Q9NPC2; B-score at 10 µM; HEK293 KCNK9, FluxOR thallium flux fluorescence; hits give low values; 310,000 compounds, 1.2% hits;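 active = ratio B-score over 3 SD below the library mean, with starting fluorescence within 5 SD of its mean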;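 also: negative B-score means less thallium flux so channel inhibition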
Kir21 inh: blocks the mouse Kir2.1 inward-rectifier potassium channel. B-score at 10 µM. P35561. 310,000 compounds, 0.85% hits. AID 1672. HEK293-Kir2.1, FluxOR thallium flux fluorescence; hits give low values;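 active = fluorescence ratio B-score at or below minus 3 SD of library scores, with starting-brightness B-score within 2 SD, cut at about -4.2 in these data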;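 also: channel flux triggered by added potassium and thallium sulfate stimulus; B-score of peak minus minimum fluorescence over baseline after thallium stimulus; more negative B-score means stronger Kir2.1 block with less thallium influx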
KCNQ1 pot: potentiators or activators of human KCNQ1 potassium channel; P51787; CHO-K1 KCNQ1, thallium flux FluxOR fluorescence; hits give high values; B-score at 10 µM; 310,000 compounds, 0.35% hits; AID 2648;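 active = fluorescence ratio B-score, a plate-corrected score, at least three library SD, with initial intensity B-score within 5 SD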
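Assay system: stable KCNQ1 CHO-K1 line; medium: assay buffer, equal DMSO in all wells; timing: 90 min dye loading and 20 min compound exposure, both at room temperature; technique: kinetic FluxOR thallium fluorescence, 10-s 1-Hz baseline, 110-s post-stimulus read; read-out basis: B score of baseline-normalized fluorescence ratio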
KCNQ1 inh: human KCNQ1 channel inhibition | B-score at 10 µM | P51787 | 310,000 compounds, 1.3% hits | CHO-K1 KCNQ1, FluxOR thallium flux fluorescence; hits give high values;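 active = compounds whose thallium flux B-score, printed positive for inhibition, exceeds three library SD while starting fluorescence stays within three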;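 also: channel opened by potassium depolarization with thallium stimulus after 20 min compound exposure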
KCNK3 inh conf: confirmation of human KCNK3 two-pore domain potassium channel inhibitors; shares compounds with KCNK3 inh; CHO-KCNK3 thallium flux, FluxOR fluorescence; 0% buffer, 100% carvedilol maximal block; ratio percent of control, % at 10 µM; 2,400 compounds, 99% hits;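 active = ratio percent of control, averaged over triplicates, above buffer control mean plus 5 SD, cut at about 64% in these data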;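 also: ratio is the fluorescence rise from min to max over baseline after thallium stimulus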
KCNK3 noninduced: KCNK3 inhibitor counter-screen hit in non-induced cells; thallium flux ratio (lower = more inhibition) at 10 µM; 2,400 compounds, 40% hits; shares compounds with KCNK3 inh; AID 651747; non-induced KCNK3 parental cells, FluxOR thallium flux; hits give low values;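 active = thallium flux ratio, averaged over three wells, more than 5 SD below the buffer control mean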;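 also: host cells are CHO cells without KCNK3 induction; ratio is peak minus trough fluorescence over baseline then normalized to buffer controls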
The depositor's hits bear a star; i = inactive; / = no result shown.

SMILES	KCNK3 inh	hERG protect	KCNK9 block	Kir21 inh	KCNQ1 pot	KCNQ1 inh	KCNK3 inh conf	KCNK3 noninduced
Cc1cc([N+](=O)[O-])nn1CC(=O)NC1CCCCC1	i	-0.7	i	1.14	i	i	/	/
CCC(C)c1ccc(NC(=O)Nc2cccnc2)cc1 (stereo unspecified)	-9.71*	-16.4	i	-1.79	i	i	118.7*	0.148*
O=C1CCCCC1C(O)c1ccc(Cl)cc1 (stereo unspecified)	/	-3.5	i	-0.4	i	i	/	/
Cc1c(N(C)S(=O)(=O)c2cc(C(=O)NCC3CCCO3)ccc2Cl)c(=O)n(-c2ccccc2)n1C (stereo unspecified)	i	-7.9	i	-0.19	i	i	/	/
COc1ccc(/C=N/OC(=O)Nc2ccccc2OC)cc1	i	-6.1	i	2.9	i	i	/	/
C=CCSc1nc(N(CC)CC)c2sccc2n1	-10.1*	-5.7	i	-1.34	i	i	121.0*	i
COC(=O)C1=C(C)N=C2SC(C)C(=O)N2C1c1cccs1 (stereo unspecified)	-11.9*	-5.1	i	0.77	i	i	0.0	i
COc1ccc(C(=O)NC(=S)Nc2ccc(CN3CCCCC3)cc2)cc1Cl	i	-23.0	i	-0.48	i	i	/	/
CCCOc1ccc(C(C(=O)OCCN(CC)CC)c2ccccc2)cc1 (stereo unspecified)	i	-7.5	i	-0.79	i	i	/	/
Oc1ccc(/C=C/c2ccc3cccc(O)c3n2)cc1Br	-10.9*	-11.4	i	0.75	i	i	134.7*	0.124*
O=C(OC(c1ccccc1)c1nccc2ccccc12)c1ccccc1 (stereo unspecified)	-11.5*	/	/	/	/	/	104.7*	0.139*
O=C(N/N=C/c1c[nH]c2ccccc12)c1ccn(Cc2ccc(Cl)cc2Cl)n1	-9.3*	-6.4	i	-0.37	i	i	106.3*	0.15*
Cc1cc(/C=C2\SC(=S)NC2=O)c(C)n1-c1cccc(O)c1	-8.88*	-16.7	-7.3*	-2.68	i	i	112.7*	0.147*
CCc1ccc2c(CN(C)Cc3ccc(OC(F)F)c(OC)c3)cc(=O)oc2c1	-15.8*	-4.5	i	2.37	i	i	128.0*	0.146*
COc1ccc(NC(=O)Cn2c(-c3ccccc3)cn(-c3ccc(C)cc3)c2=O)cc1	i	-13.0	i	-0.02	i	i	/	/
CCSc1ccccc1C(=O)Nc1ccc([N+](=O)[O-])cc1OC	i	-24.4	i	-1.71	i	i	/	/
COC(=O)c1ccccc1NC(=O)c1ccc(F)cc1	i	-5.2	i	-0.13	i	i	/	/
O=[N+]([O-])c1ccc(COc2ccccc2CN2CCCCC2)cc1	i	/	/	/	/	/	/	/
CC(=O)Oc1c(I)cc(I)cc1C(=O)Nc1ccc(Cl)cc1	-11*	-15.5	i	0.83	i	7*	123.0*	0.131*
Brc1cccc(OCCN2CCCCC2)c1	i	-5.1	i	0.18	i	i	/	/
O=S(Cc1ccc(Br)cc1)Cc1nnc(SCc2ccc(Cl)cc2)n1-c1ccccc1 (stereo unspecified)	-10.3*	-7.1	i	-0.25	i	i	98.3*	i
COc1ccc(NC(=O)COc2ccccc2)c(OC)c1	i	-8.4	i	0.18	i	i	/	/
O=c1c(O)c(-c2ccccc2)oc2cc(O)cc(O)c12	i	/	/	/	/	/	/	/
CC(C)c1ccc(C(C)NCCS(=O)(=O)c2ccc(Br)cc2)cc1 (stereo unspecified)	-8.91*	-14.1	i	-4.71*	i	i	69.3*	0.145*
Cc1ccc(S(=O)(=O)N(C)C)cc1NC(=O)CSc1nc2ccccc2c(=O)n1CC1CCCO1 (stereo unspecified)	i	-14.3	i	-1.06	i	i	/	/
SMILES	KCNK3 inh	hERG protect	KCNK9 block	Kir21 inh	KCNQ1 pot	KCNQ1 inh	KCNK3 inh conf	KCNK3 noninduced
Cc1cccc(OCCNc2cc(N3CCN(C)CC3)ccc2[N+](=O)[O-])c1	i	-19.1	i	-1.42	i	i	/	/
CCCn1c(CNc2ccc(Br)cc2)nc2ccccc21	-11.5*	-15.3	i	0.09	i	i	124.3*	0.141*
O=C(NCCN1CCN(c2cccc(Cl)c2)CC1)Nc1ccccc1	i	-10.3	i	-0.13	i	i	/	/
COc1ccc(S(=O)(=O)N2CCCCCC2)cc1NC(=O)c1ccccc1	i	-5.7	i	-0.03	i	i	/	/
O=C(Nc1ccccc1)C1C2CCC3C(CCC21)C3(Cl)Cl (stereo unspecified)	i	-1.2	i	-0.52	i	i	/	/
O=C(NCC(c1ccco1)N1CCCCC1)c1cccc(S(=O)(=O)Nc2ccc(F)cc2)c1 (stereo unspecified)	i	/	/	/	/	/	/	/
Fc1ccc(C2=Nc3cccc4cccc(c34)N2)cc1	i	-1.1	i	-0.07	i	i	/	/
CC(C)Cn1c(SCc2nc3ccccc3c(=O)[nH]2)nc2ccccc2c1=O	-10.1*	-10.8	-6.74*	-0.22	i	i	102.0*	i
CC1=[N+](C)c2c(ccc3cccnc23)C1(C)C	-12*	/	/	/	/	/	119.0*	i
O=S(=O)(NC(=NCCc1ccc(Cl)cc1)c1ccccc1Cl)c1cccs1	-8.93*	-16.6	i	-2.62	i	i	114.3*	0.157*
Fc1ccc(/C=C2\CCCC3=C2Nc2ncnn2C3c2ccc(F)cc2)cc1 (stereo unspecified)	-9.56*	-13.8	i	-0.77	i	i	114.3*	0.135*
Cc1cc(C)n2cc(CSCc3ccco3)nc2n1	-16.8*	-3.4	i	-0.17	i	i	77.7*	i
O=C(Nc1ccccc1N1CCN(c2ccccc2)CC1)c1ccccc1F	-9.74*	-2.3	i	-0.02	i	i	125.0*	0.112*
CCOC(=O)c1c(NC(=O)C2COc3ccccc3O2)sc(C)c1C (stereo unspecified)	-8.82*	-5.3	i	-0.91	i	i	107.3*	0.141*
